Broadly, the IC50 is the concentration at which inhibition is half-maximal.

13 compounds from paper PMC6427685 (Journal of Enzyme Inhibition and Medicinal Chemistry, 2019) can be followed below.

Each structure is given as a SMILES string. Read-outs that look alike come from different tables or passages of the source.

Data set [1] concerns the target Recombinant M. tuberculosis MbtI (Mycobacterium tuberculosis, UniProt P9WFX1). Put plainly: biochemical. As to conditions: for remaining activity at 100 µM: pH 7.5, read-out: Residual activity at 100 µM (%).
The next data set in a line: Cell viability assay. As to conditions: human, MRC5 human fibroblast lung cells. The class given is cell-based. Put shortly: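 MRC5 human lung fibroblasts were kept at 37 °C in humidified 5% CO2 and seeded in 96-well plates. The next day, vehicle or test compound was added at 200 to 0.01 µM.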

Chain of Recombinant M. tuberculosis MbtI (P9WFX1 whole entry): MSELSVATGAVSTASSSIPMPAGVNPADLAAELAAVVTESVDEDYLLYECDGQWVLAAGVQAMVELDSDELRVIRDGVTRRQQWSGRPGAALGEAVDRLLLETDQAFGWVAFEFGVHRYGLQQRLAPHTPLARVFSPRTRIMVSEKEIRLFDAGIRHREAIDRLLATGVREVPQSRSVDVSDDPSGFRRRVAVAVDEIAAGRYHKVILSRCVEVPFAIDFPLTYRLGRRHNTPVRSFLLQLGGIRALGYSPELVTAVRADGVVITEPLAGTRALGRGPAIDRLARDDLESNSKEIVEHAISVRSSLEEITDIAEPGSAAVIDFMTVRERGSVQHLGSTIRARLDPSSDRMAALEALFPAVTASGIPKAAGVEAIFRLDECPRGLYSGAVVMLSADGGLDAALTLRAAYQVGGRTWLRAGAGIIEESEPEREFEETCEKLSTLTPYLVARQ

As for `N#Cc1cc(C(F)(F)F)ccc1-c1ccc(C(=O)O)o1` [1g, 5-(2-cyano-4-(trifluoromethyl)phenyl)furan-2-carboxylic acid], in data set [1], the IC50 was determined as 18.5 ± 3.2 µM and the remaining activity at 100 µM came to 5.7 ± 1.5%.
Regarding `O=C(O)c1ccc(-c2ccc(C(F)(F)F)cc2Br)o1` [1c], the remaining activity at 100 µM in data set [1] was found to be 38 ± 3.7%.
Same read-out and setting: under `O=C(O)c1ccc(-c2ccc([N+](=O)[O-])cc2Br)o1` [1j] stands 32.1 ± 2.4%.
Turning to `Cc1cc(C(F)(F)F)ccc1-c1ccc(C(=O)O)o1` [1e], in data set [1], the IC50 came out at 31.5 ± 9.6 µM and the remaining activity at 100 µM was found to be 19.3 ± 2.2%.
The matching figures for `O=C(O)c1ccc(-c2ccc([N+](=O)[O-])cc2O)o1` [1l]: 29.8 ± 4.2 µM and 13.9 ± 4%.
As to `N#Cc1cc([N+](=O)[O-])ccc1-c1ccc(C(=O)O)o1` [1o, 5-(2-cyano-4-nitro-phenyl)furan-2-carboxylate], in data set [1] (compound at 100 µM, 50 µM chorismic acid, 37 °C, pH 7.5), the “Residual activity at 100 µM (%)” value is given as 5.0 ± 1.9%. The IC50 in data set [1] (read-out: MbtI IC50) is 24.4 ± 5.9 µM.
As to `O=C(O)c1ccc(-c2ccc([N+](=O)[O-])cc2F)o1` [1k], the remaining activity at 100 µM in data set [1] came out at 26.4 ± 4.8%.
For `Cc1cc([N+](=O)[O-])ccc1-c1ccc(C(=O)O)o1` [1m], in data set [1], the IC50 came out at 28.5 ± 1.5 µM and the remaining activity at 100 µM worked out at 13.2 ± 5.8%.
For `O=C(O)c1ccc(-c2ccc(C(F)(F)F)cc2F)o1` [1b] the same measures were 27.6 ± 7.3 µM and 6.1 ± 1.1%.
Consider `O=C(O)c1ccc(-c2ccc(C(F)(F)F)cc2O)o1` [1d], for which, in data set [1], the 50% inhibitory concentration (IC50) was determined as 35.9 ± 10.3 µM and the remaining activity at 100 µM was found to be 16.8 ± 2.7%.
The matching figures for `Nc1cc([N+](=O)[O-])ccc1-c1ccc(C(=O)O)o1` [1n]: 24.2 ± 5.4 µM and 13.5 ± 3.8%.
Take `O=C(O)c1ccc(-c2ccc([N+](=O)[O-])cc2C(F)(F)F)o1` [1p]: in the data set “Cell viability assay”, the IC50 at 96 h is over 100 µM. For the same compound, the remaining activity at 100 µM in data set [1] is 25.1 ± 3.7%.
With `Nc1cc(C(F)(F)F)ccc1-c1ccc(C(=O)O)o1` [1f], in data set [1], the IC50 worked out at 34.6 ± 10.9 µM and the remaining activity at 100 µM was 13.1 ± 2.4%.
